Results: ChEMBL document CHEMBL1629579, “Correlating echinocandin MIC and kinetic inhibition of fks1 mutant glucan synthases for Candida albicans: implications for interpretive breakpoints” (Antimicrob Agents Chemother, 2009)
Converted amounts (≈) assume the structure as drawn. Numbered stars: 1 amine (or outer) side, 2 acyl side, 3 side chain; on linkers, the order of the positions; unused ones are H or OH. Bridge positions count the residues as written; N and C are the ends. Square brackets hold non-standard residues; d marks the D form. Peptide text beside a SMILES is read from it. * marks the point of attachment. hTyr(3S-OH,4S-OH,3'-OSO3H) = N[C@H](C(=O)O)[C@H](O)[C@@H](O)c1ccc(O)c(OS(=O)(=O)O)c1; Orn(4R-OH,5R-OH) = O=C([C@H](C[C@@H](O)[C@@H](O)N[*:3])N[*:1])[*:2]; Pro(3S-OH,4S-Me) = C[C@H]1CN[C@H](C(=O)O)[C@H]1O; X1 = CCCCCOc1ccc(-c2cc(-c3ccc(C(=O)*)cc3)no2)cc1; Gln(3R-OH) = NC(=O)C[C@@H](O)[C@H](N)C(=O)O; Hyp = O=C(O)[C@@H]1C[C@@H](O)CN1

Assays:
[1] = system: Candida albicans; assay: Activity at Candida albicans 1002 1,3-beta-D-glucan synthase subunit FKS1p
Outline: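 Glucan synthase from cells grown at 37°C with vigorous shaking to early stationary phase in YPD. Membrane enzyme enriched by product entrapment. Serial echinocandin dilutions; ANF controls held 1% DMSO. Reaction started by adding enzyme, run 60 min at 25°C in a filtration polymerization assay, stopped on ice. IC50 from a variable-slope sigmoidal fit; means of three repetitions on separate days.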

[2] = Inhibition of Candida albicans 90 1,3-beta-D-glucan synthase subunit FKS1p G4082R mutant
Outline: (§1)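 Enzyme is product-entrapped 1,3-β-D-glucan synthase, enriched from membranes of each strain grown at 37°C with shaking in YPD broth to early stationary phase. Filtration polymerization assay uses [3H]UDPG, started by adding enzyme and run 60 min at 25°C. Echinocandins are added as serial dilutions, with 1% DMSO controls for anidulafungin. IC50 is from a variable-slope sigmoidal fit; values are triplicate arithmetic means.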

[3] = system: Candida albicans; assay: Activity at Candida albicans 121 1,3-beta-D-glucan synthase subunit FKS1p G4082A mutant
Outline: (§2)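 Product-entrapped 1,3-β-D-glucan synthase from cells grown in YPD at 37°C to early stationary phase. Wells held 50 mM HEPES pH 7.5, 10% glycerol, 1.5 mg/ml BSA, 25 mM KF, 1 mM EDTA, 25 μM GTP-γ-S, 1 μg enzyme and [3H]UDPG (0.015–2 mM). Reactions ran 60 min at 25°C. Vmax and Km came from Lineweaver-Burke plots, in triplicate.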

[4] = system: Candida albicans; assay: Antimicrobial activity against Candida albicans 205 harboring FKS1 T1933C mutant gene and FKS1 hotspot1 S645P mutant gene by M27-A3 method in presence of 50% human serum; assay type: functional
Outline: (§3)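 Broth microdilution per CLSI M27-A3 in RPMI 1640, done in triplicate on three separate days. Each strain was tested with and without 50% human serum. C. krusei ATCC 6258 and C. parapsilosis ATCC 22019 served as QC strains. Arithmetic means are reported, and geometric means were used for comparison.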

[5] = Inhibition of Candida albicans 149 1,3-beta-D-glucan synthase subunit FKS1p G1942T mutant; outline: as §1
[6] = system: Candida albicans; assay: Antimicrobial activity against Candida albicans 122 harboring FKS1 C1946A mutant gene and FKS1 hotspot1 P649H mutant gene by M27-A3 method; assay type: functional; outline: as §3
[7] = system: Candida albicans; assay: Activity at Candida albicans A15-10 1,3-beta-D-glucan synthase subunit FKS1p T1933C mutant
[8] = system: Candida albicans; assay: Antimicrobial activity against Candida albicans 5415 harboring FKS1 T1933C mutant gene and FKS1 hotspot1 S645P mutant gene by M27-A3 method; assay type: functional; outline: as §3
[9] = Inhibition of Candida albicans 194 1,3-beta-D-glucan synthase subunit FKS1p C1934T/G4082R mutant; outline: as §1
[10] = system: Candida albicans; assay: Activity at Candida albicans 90 1,3-beta-D-glucan synthase subunit FKS1p G4082R mutant; outline: as §2
[11] = system: Candida albicans; assay: Antimicrobial activity against Candida albicans 90 harboring FKS1 G4082R mutant gene and FKS1 hotspot2 R1361R/H mutant gene by M27-A3 method; assay type: functional; outline: as §3
[12] = Inhibition of Candida albicans 2762 1,3-beta-D-glucan synthase subunit FKS1p T1922C mutant; outline: as §1
[13] = system: Candida albicans; assay: Antimicrobial activity against Candida albicans SC5314 by M27-A3 method; assay type: functional
Outline: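 Broth microdilution per CLSI M27-A3 in RPMI 1640, with and without 50% human serum, in triplicate. C. krusei ATCC 6258 and C. parapsilosis ATCC 22019 served as quality-control strains. MIC reported as arithmetic mean of three repetitions on separate days.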

[14] = Inhibition of Candida albicans 121 1,3-beta-D-glucan synthase subunit FKS1p G4082A mutant; outline: as §1
[15] = system: Candida albicans; assay: Antimicrobial activity against Candida albicans 121 harboring FKS1 G4082A mutant gene and FKS1 hotspot2 R1361H mutant gene by M27-A3 method in presence of 50% human serum; assay type: functional; outline: as §3
[16] = Inhibition of Candida albicans 3107 1,3-beta-D-glucan synthase subunit FKS1p; outline: as §1
[17] = Inhibition of Candida albicans 1002 1,3-beta-D-glucan synthase subunit FKS1p
Outline: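 Product-entrapped glucan synthase from YPD-grown cells (37°C, early stationary phase) in a filtration polymerization assay with [3H]UDPG. Echinocandin serial dilutions were added, with 1% DMSO in controls for anidulafungin. Reactions were started with enzyme, run 60 min at 25°C and stopped on ice. IC50 came from a variable-slope sigmoidal fit, in triplicate.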

[18] = system: Candida albicans; assay: Antimicrobial activity against Candida albicans 194 harboring FKS1 C1934T/G4082R mutant gene and FKS1 hotspot1 S645F mutant gene and FKS1 hotspot2 R1361R/H mutant gene by M27-A3 method; assay type: functional; outline: as §3
[19] = system: Candida albicans; assay: Antimicrobial activity against Candida albicans 149 harboring FKS1 G1942T mutant gene and FKS1 hotspot1 D648Y mutant gene by M27-A3 method in presence of 50% human serum; assay type: functional; outline: as §3
[20] = system: Candida albicans; assay: Antimicrobial activity against Candida albicans 119 harboring FKS1 T1921C mutant gene and FKS1 hotspot1 F641L mutant gene by M27-A3 method in presence of 50% human serum; assay type: functional; outline: as §3
[21] = system: Candida albicans; assay: Antimicrobial activity against Candida albicans 119 harboring FKS1 T1921C mutant gene and FKS1 hotspot1 F641L mutant gene by M27-A3 method; assay type: functional; outline: as §3
[22] = system: Candida albicans; assay: Antimicrobial activity against Candida albicans 85 harboring FKS1 C1934T mutant gene and FKS1 hotspot1 S645F mutant gene by M27-A3 method in presence of 50% human serum; assay type: functional; outline: as §3
[23] = system: Candida albicans; assay: Antimicrobial activity against Candida albicans 177 harboring FKS1 T1922C mutant gene and FKS1 hotspot1 F641S mutant gene by M27-A3 method in presence of 50% human serum; assay type: functional; outline: as §3
[24] = system: Candida albicans; assay: Activity at Candida albicans 5415 1,3-beta-D-glucan synthase subunit FKS1p T1933C mutant; outline: as §2
[25] = system: Candida albicans; assay: Activity at Candida albicans 205 1,3-beta-D-glucan synthase subunit FKS1p T1933C mutant; outline: as §2
[26] = system: Candida albicans; assay: Antimicrobial activity against Candida albicans 1002 by M27-A3 method in presence of 50% human serum; assay type: functional; outline: as §3
[27] = system: Candida albicans; assay: Antimicrobial activity against Candida albicans 89 harboring FKS1 C1934A mutant gene and FKS1 hotspot1 S645Y mutant gene by M27-A3 method; assay type: functional; outline: as §3
[28] = system: Candida albicans; assay: Antimicrobial activity against Candida albicans 5415 harboring FKS1 T1933C mutant gene and FKS1 hotspot1 S645P mutant gene by M27-A3 method in presence of 50% human serum; assay type: functional; outline: as §3
[29] = Inhibition of Candida albicans 3795 1,3-beta-D-glucan synthase subunit FKS1p; outline: as §1

## CC[C@H](C)C[C@H](C)CCCCCCCCC(=O)N[C@H]1C[C@@H](O)[C@@H](NCCN)NC(=O)[C@@H]2[C@@H](O)CCN2C(=O)[C@H]([C@H](O)CCN)NC(=O)[C@H]([C@H](O)[C@@H](O)c2ccc(O)cc2)NC(=O)[C@@H]2C[C@@H](O)CN2C(=O)[C@H]([C@@H](C)O)NC1=O [CASPOFUNGIN]
[1]
  Km: 122 µM
  Vmax: 5.8 nmol/min
[2]
  IC50: 20.43 ng/mL (≈ 0.0187 µM)
  Ki: 148.15 ng/mL (≈ 0.136 µM)
[3]
  Km: 129 µM
  Vmax: 4.41 nmol/min
[4]
  MIC: 8 µg/mL
[5]
  IC50: 68.22 ng/mL (≈ 0.0624 µM)
  Ki: 200 ng/mL (≈ 0.183 µM)
[6]
  MIC: 4 µg/mL (≈ 3.66 µM)
[7]
  Km: 91 µM
  Vmax: 3.26 nmol/min
[8]
  MIC: 8 µg/mL (≈ 7.32 µM)
[9]
  IC50: 530.7 ng/mL (≈ 0.485 µM)
  Ki: 466.89 ng/mL (≈ 0.427 µM)
[10]
  Km: 31 µM
  Vmax: 2.36 nmol/min
[11]
  MIC: 1 µg/mL (≈ 0.915 µM)
[12]
  IC50: 910 ng/mL (≈ 0.832 µM)
  Ki: 498.93 ng/mL (≈ 0.456 µM)
[13]
  MIC: 0.42 µg/mL (≈ 0.384 µM)
[14]
  IC50: 33.72 ng/mL (≈ 0.0308 µM)
  Ki: 308 ng/mL (≈ 0.282 µM)
[15]
  MIC: 8 µg/mL
[16]
  Ki: 8.79 ng/mL (≈ 0.00804 µM)
[17]
  IC50: 1.75 ng/mL (≈ 0.0016 µM)
  Ki: 6.26 ng/mL (≈ 0.00573 µM)
[18]
  MIC: 4 µg/mL (≈ 3.66 µM)
[19]
  MIC: 4 µg/mL
[20]
  MIC: 8 µg/mL
[21]
  MIC: 2 µg/mL (≈ 1.83 µM)
[22]
  MIC: 8 µg/mL
[23]
  MIC: 16 µg/mL
[24]
  Km: 98 µM
  Vmax: 3.12 nmol/min
[25]
  Km: 116 µM
  Vmax: 5.54 nmol/min
[26]
  MIC: 0.5 µg/mL
[27]
  MIC: 8 µg/mL (≈ 7.32 µM)
[28]
  MIC: 8 µg/mL
[29]
  IC50: 1.44 ng/mL (≈ 0.00132 µM)
  Ki: 4.67 ng/mL (≈ 0.00427 µM)

## CCCCCOc1ccc(-c2cc(-c3ccc(C(=O)N[C@H]4C[C@@H](O)[C@@H](O)NC(=O)[C@@H]5[C@@H](O)[C@@H](C)CN5C(=O)[C@H]([C@H](O)CC(N)=O)NC(=O)[C@H]([C@H](O)[C@@H](O)c5ccc(O)c(OS(=O)(=O)O)c5)NC(=O)[C@@H]5C[C@@H](O)CN5C(=O)[C@H]([C@@H](C)O)NC4=O)cc3)no2)cc1 [MICAFUNGIN] (X1-[Orn(4R-OH,5R-OH)]T[Hyp][hTyr(3S-OH,4S-OH,3'-OSO3H)][Gln(3R-OH)][Pro(3S-OH,4S-Me)]; lactam 1-C)
[1]
  Km: 122 µM
  Vmax: 5.8 nmol/min
[2]
  IC50: 77.39 ng/mL (≈ 0.0609 µM)
  Ki: 264.73 ng/mL (≈ 0.208 µM)
[3]
  Km: 129 µM
  Vmax: 4.41 nmol/min
[4]
  MIC: 8 µg/mL
[5]
  IC50: 375.5 ng/mL (≈ 0.296 µM)
  Ki: 489.23 ng/mL (≈ 0.385 µM)
[6]
  MIC: 0.83 µg/mL (≈ 0.653 µM)
[7]
  Km: 91 µM
  Vmax: 3.26 nmol/min
[8]
  MIC: 4 µg/mL (≈ 3.15 µM)
[9]
  IC50: 1765 ng/mL (≈ 1.39 µM)
  Ki: 493.83 ng/mL (≈ 0.389 µM)
[10]
  Km: 31 µM
  Vmax: 2.36 nmol/min
[11]
  MIC: 0.5 µg/mL (≈ 0.394 µM)
[12]
  IC50: 1693 ng/mL (≈ 1.33 µM)
  Ki: 1447.88 ng/mL (≈ 1.14 µM)
[13]
  MIC: 0.05 µg/mL (≈ 0.0394 µM)
[14]
  IC50: 498.2 ng/mL (≈ 0.392 µM)
  Ki: 840.48 ng/mL (≈ 0.662 µM)
[15]
  MIC: 8 µg/mL
[16]
  IC50: 14.72 ng/mL (≈ 0.0116 µM)
  Ki: 41.87 ng/mL (≈ 0.033 µM)
[17]
  IC50: 53.34 ng/mL (≈ 0.042 µM)
  Ki: 34.52 ng/mL (≈ 0.0272 µM)
[18]
  MIC: 2.67 µg/mL (≈ 2.1 µM)
[19]
  MIC: 4 µg/mL
[20]
  MIC: 8 µg/mL
[21]
  MIC: 0.33 µg/mL (≈ 0.26 µM)
[22]
  MIC: 8 µg/mL
[23]
  MIC: 16 µg/mL
[24]
  Km: 98 µM
  Vmax: 3.12 nmol/min
[25]
  Km: 116 µM
  Vmax: 5.54 nmol/min
[26]
  MIC: 0.5 µg/mL
[27]
  MIC: 4 µg/mL (≈ 3.15 µM)
[28]
  MIC: 8 µg/mL
[29]
  IC50: 38.89 ng/mL (≈ 0.0306 µM)
  Ki: 58.64 ng/mL (≈ 0.0462 µM)
